Reference: PMC6405215 (Cell chemical biology, 2018)

Legend:
human macrophages [1] = assay: Macrophage phagocytosis of serum-treated zymosan; format: cell-based; details: human MΦ; for phagocytosis of STZ, dose response: 0.1pM-10 nM, 15 min preincubation; for increase of phagocytosis of STZ above vehicle: 10 pM
Summary of the method: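 GM-CSF-differentiated human macrophages were plated at 50,000 cells/well in PBS++ and used 24 h later. Compounds (0.1 pM–10 nM) were added for 15 min at 37 °C, pH 7.45. FITC-labelled serum-treated zymosan was then added at 10:1 for 40 min at 37 °C. Extracellular signal was quenched with trypan blue and fluorescence read at Ex 493/Em 535 nm. Results are % above vehicle, triplicates from 3–4 donors, with curve fitting.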

DRV1/GPR32 [2] = target: T1, DRV1/GPR32 (Homo sapiens, UniProt O75388); assay: GPR32 PathHunter β-Arrestin Assay; format: cell-based
T1 sequence (O75388 whole entry): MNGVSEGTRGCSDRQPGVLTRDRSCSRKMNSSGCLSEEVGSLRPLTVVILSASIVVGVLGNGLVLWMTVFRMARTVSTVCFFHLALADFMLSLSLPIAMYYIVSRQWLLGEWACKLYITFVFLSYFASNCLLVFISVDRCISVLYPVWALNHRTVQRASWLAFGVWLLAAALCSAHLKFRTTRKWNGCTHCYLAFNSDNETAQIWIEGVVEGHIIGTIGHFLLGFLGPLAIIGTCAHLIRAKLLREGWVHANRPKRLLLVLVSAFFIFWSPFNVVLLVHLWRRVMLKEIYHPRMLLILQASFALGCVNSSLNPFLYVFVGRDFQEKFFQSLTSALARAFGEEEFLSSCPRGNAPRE
Summary of the method: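 CHO-K1 PathHunter GPR32 cells were grown with geneticin 800 μg/mL and hygromycin B 300 μg/mL, then seeded at 2,500 cells/well in 1536-well plates overnight. Compounds in DMSO were tested at 11 points (1:3, 57 μM–1 nM) for 90 min at 37 °C, then detection reagent was added for 1 h and luminescence read. DMSO (0.57%) set 0%; a 2-fold signal increase set 100%. Two experiments in triplicate.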

DRV1/GPR32 [3] = target: T1, DRV1/GPR32; assay: GPR32 cAMP HTRF signaling assay; format: cell-based; details: for effect on forskolin-stimulated cAMP: forskolin 8 μM
Summary of the method: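 CHO-K1 PathHunter GPR32 cells were seeded at 1,800 cells/well for 20 h, then stimulated with forskolin (8 μM final) plus Ro 20-1724 (100 μM final). Compounds were added as 1:3 dilutions (57 μM–1 nM final) for 30 min at 37 °C. cAMP was read by HTRF as the 665/615 nm ratio ×10,000. Forskolin alone set 0%; DMSO (0.57%) set −100%. Two experiments in triplicate.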

recombinant human DRV1 = recombinant human DRV1 (Homo sapiens, UniProt O75388); assay: Electrical cell substrate impedance sensing; format: cell-based; details: for direction of impedance change: CHO cells expressing DRV1, concentration not stated
Sequence of recombinant human DRV1 (O75388 whole entry): as above
Summary of the method: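 GPR32- or mock-transfected CHO cells were seeded at 0.1×10^6 per well of an 8-well ECIS electrode array. Test compounds were added in serum-free medium at 100 nM–10 μM. Impedance across the monolayer was recorded every 4 s for 10 min at 37 °C. Tracings are representative of 3 independent experiments.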

human macrophages [4] = assay: CD163; format: cell-based; details: 10 nM, 24h; significant only for RvD1
[5] = tested on: mock-transfected macrophages; assay: Real-time phagocytosis of live E. coli, mock-transfected macrophages; format: cell-based, human; details: 10 nM
Summary of the method: (§1)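 Macrophages were transfected with a human GPR32 expression vector or a mock vector (5 μg) using Jet-PEI. Cells were re-plated on chamber slides 48 h later and imaged 24 h after that in a stage-top incubator. Compound (10 nM) was given for 15 min at 37 °C, then BacLight Green-labelled E. coli at 50:1. Fluorescence was imaged every 10 min for 60 min, 4 fields/well at 40X. Results are % above vehicle from 3 donors.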

[6] = tested on: DRV1-transfected macrophages; assay: Real-time phagocytosis of live E. coli, macrophages overexpressing DRV1/GPR32; format: cell-based, human; details: 10 nM
Summary of the method: as §1

CHO-WT cells = assay: ECIS in wild-type CHO cells; format: cell-based, Chinese hamster; details: 1μM
[7] = hGPR32/DRV1-transfected, 10 min

Row | SMILES | EC50 (DRV1/GPR32 [2]) [nM] | EC50 (DRV1/GPR32 [3]) [nM] | direction of impedance change (recombinant human DRV1) | impedance change (recombinant human DRV1; CHO-hDRV1, 100 nM) | phagocytosis of STZ (human macrophages [1]; 0.1–10 nM) | effect on forskolin-stimulated cAMP (DRV1/GPR32 [3]) | impedance change (recombinant human DRV1; CHO-DRV1, 100 nM-10 μM) | phagocytosis of STZ, dose response (human macrophages [1]) | increase of phagocytosis of STZ above vehicle (human macrophages [1]) | increase of CD163 levels compared to vehicle (human macrophages [4]) [%] | increase of phagocytosis of E. coli above vehicle control ([5]; 10 min) | increase of phagocytosis of E. coli above vehicle control [6, 7] [%] | increase of phagocytosis of E. coli above vehicle control ([5]; 20–30 min) | increase of phagocytosis of E. coli above vehicle control ([6]; DRV1-transfected, 20–30 min) [%] | β-arrestin signal increase above basal cell activity (DRV1/GPR32 [2]; GPR32 β-arrestin cells, 11 concentrations 57 μM to 1 nM) | impedance change (recombinant human DRV1; CHO-DRV1 cells, 1μM) | impedance change (CHO-WT cells) | β-arrestin activity (DRV1/GPR32 [2]; dose response)
1 | NCCc1c[nH]c2ccc(O)cc12 [5-HT] | – | – | – | – | did not significantly increase phagocytosis | – | – | – | – | – | – | – | – | – | – | – | – | –
2 | COc1cccc(C(=O)Nc2nnc(S(=O)(=O)N3CCOCC3)s2)c1 [C1A, 3-methoxy-N-(5-morpholin-4-ylsulfonyl-1,3,4-thiadiazol-2-yl)benzamide] | 930 | 380 | increased impedance | – | – | dose-dependently reduced forskolin-stimulated cAMP release | dose-dependently elicited rapid changes in impedance | enhanced phagocytosis in a dose-dependent manner | 35–40% | 4.7 | ~ 15% | > 70 | – | – | – | – | – | –
3 | COc1ccccc1N1CCN(CCN(C(=O)c2ccc(F)cc2)c2ccccn2)CC1 [pMPPF, 4-Fluoro-N-{2-[4-(2-methoxyphenyl)-1-piperazinyl]ethyl}-N-(2-pyridinyl)benzamide, reference compound] | 1160 | – | increased impedance | – | – | dose-dependently reduced forskolin-stimulated cAMP release | – | enhanced phagocytosis in a dose-dependent manner | ~ 60% | 13.7 | – | – | – | > 50 | ~ 30% | increased | did not give significant impedance changes | –
4 | COc1ccccc1N1CCN(CCN(C(=O)c2ccc(I)cc2)c2ccccn2)CC1 [pMPPI, 4-iodo-N-{2-[4-(2-methoxyphenyl)-1-piperazinyl]ethyl}-N-(2-pyridinyl)benzamide, reference compound] | – | 2500 | reduced impedance | – | – | increased forskolin-stimulated cAMP release | – | enhanced phagocytosis in a dose-dependent manner | significantly less potent than pMPPF | 20.0 | – | – | – | – | – | reduced impedance | did not give significant impedance changes | not β-arrestin activities

More lines, main results first:

Row | EC50 (DRV1/GPR32 [2]) [nM] | EC50 (DRV1/GPR32 [3]) [nM] | direction of impedance change (recombinant human DRV1) | impedance change (recombinant human DRV1; CHO-hDRV1, 100 nM) | SMILES | phagocytosis of STZ (human macrophages [1]; 0.1–10 nM) | effect on forskolin-stimulated cAMP (DRV1/GPR32 [3]) | impedance change (recombinant human DRV1; CHO-DRV1, 100 nM-10 μM) | phagocytosis of STZ, dose response (human macrophages [1]) | increase of phagocytosis of STZ above vehicle (human macrophages [1]) | increase of CD163 levels compared to vehicle (human macrophages [4]) [%] | increase of phagocytosis of E. coli above vehicle control ([5]; 10 min) | increase of phagocytosis of E. coli above vehicle control [6, 7] [%] | increase of phagocytosis of E. coli above vehicle control ([5]; 20–30 min) | increase of phagocytosis of E. coli above vehicle control ([6]; DRV1-transfected, 20–30 min) [%] | β-arrestin signal increase above basal cell activity (DRV1/GPR32 [2]; GPR32 β-arrestin cells, 11 concentrations 57 μM to 1 nM) | impedance change (recombinant human DRV1; CHO-DRV1 cells, 1μM) | impedance change (CHO-WT cells) | β-arrestin activity (DRV1/GPR32 [2]; dose response)
5 | 3790 | 320 | increased impedance | – | O=C(Nc1nnc(S(=O)(=O)N2CCOCC2)s1)c1cccc(Br)c1 [C1B, 3-bromo-N-(5-morpholin-4-ylsulfonyl-1,3,4-thiadiazol-2-yl)benzamide] | – | dose-dependently reduced forskolin-stimulated cAMP release | dose-dependently elicited rapid changes in impedance | – | – | – | – | – | – | – | – | – | – | –
6 | 370 | 50 | increased impedance | – | Cc1c(-c2cccc(NC(=O)c3ccc(F)c(F)c3)c2)nc2ncccn12 [C2A, 3,4-difluoro-N-[3-(3-methylimidazo[1,2-a]pyrimidin-2-yl)phenyl]benzamide] | – | dose-dependently reduced forskolin-stimulated cAMP release | dose-dependently elicited rapid changes in impedance | enhanced phagocytosis in a dose-dependent manner | 35–40% | 13.3 | – | > 40 | – | – | – | – | – | –
7 | 1170 | 190 | increased impedance | – | COc1cccc(C(=O)Nc2cccc(-c3nc4ncccn4c3C)c2)c1 [C2B, 3-methoxy-N-[3-(3-methylimidazo[1,2-a]pyrimidin-2-yl)phenyl]benzamide] | – | dose-dependently reduced forskolin-stimulated cAMP release | dose-dependently elicited rapid changes in impedance | – | – | – | – | – | – | – | – | – | – | –
8 | – | – | reduced impedance | time-dependently reduced impedance | CC/C=C\C[C@H](O)/C=C/C=C\C=C\C=C\[C@@H](O)[C@@H](O)C/C=C\CCC(=O)O [RvD1, 7S,8R,17S-trihydroxy-4Z,9E,11E,13Z,15E,19Z-docosahexaenoic acid, reference compound] | – | – | – | dose-dependently increased phagocytosis | ~ 60% | 25.7 | – | – | 30–40% | > 100 | – | – | – | –
